Ec RNAP inh: inhibitors of Escherichia coli RNA polymerase; P0A8V2; 62,000 tested, 0.2% active; inhibition, %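 (tested at 10 µM)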; E. coli RNA polymerase, fluorescence transcription assay; in the data active means inhibition above about 20%;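 further: 0% = enzyme without compound and 100% = no enzyme blank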
AP ELISA ortho: orthogonal test for alternative complement pathway inhibitors. Human serum alternative complement pathway, LPS-coated ELISA, C3 deposition; tested in compound mixtures. inhibition, % at 5 µM. 62,000 tested, 0.08% active;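 active means inhibition above 30% in each of the two pooled mixtures holding the compound, so the lower value exceeds 30%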;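 further: 0% = serum in Mg-EGTA without compound and 100% = EDTA serum blank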
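Assay system: Human serum alternative complement pathway, C3 deposition on LPS-coated wells | Incubation: 1 h serum-compound exposure at 37 °C | Doses: 5 µM per compound in ten-compound mixtures | Read-out: Percent inhibition | Technique: ELISA with HRP anti-human C3 antibody, TMB substrate, absorbance 450 nm | Replication: Two pool placements per compound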
DAT uptake mod: human DAT dopamine uptake with cocaine, either direction; AID 449768; LLC-PK1 hDAT cells, [14C]-dopamine uptake with cocaine IC80; actives deviate in either direction; 110,000 tested, 1.3% active; Q01959; B-score at 10 µM;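 active means Z score or B-score, a plate-position-corrected score, falls beyond the plate's 99.7% confidence bounds, in either direction; inactive means both scores lie inside the 99.7% bounds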;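 further: scored against the spread of the other compound wells on the same plate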
D1 allo mod: D1 dopamine receptor (human) allosteric modulation. AID 641. B-score at 10 µM. HEK293 D1, CRE-luciferase, dopamine EC30 potentiation; actives deviate in either direction. 58,000 tested, 5.9% active. P21728;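 active means luminescence count or its row- and column-corrected plate score outside the 99.7% band of the plate's sample wells, on either side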
Target sequence (P21728 whole entry, looked up): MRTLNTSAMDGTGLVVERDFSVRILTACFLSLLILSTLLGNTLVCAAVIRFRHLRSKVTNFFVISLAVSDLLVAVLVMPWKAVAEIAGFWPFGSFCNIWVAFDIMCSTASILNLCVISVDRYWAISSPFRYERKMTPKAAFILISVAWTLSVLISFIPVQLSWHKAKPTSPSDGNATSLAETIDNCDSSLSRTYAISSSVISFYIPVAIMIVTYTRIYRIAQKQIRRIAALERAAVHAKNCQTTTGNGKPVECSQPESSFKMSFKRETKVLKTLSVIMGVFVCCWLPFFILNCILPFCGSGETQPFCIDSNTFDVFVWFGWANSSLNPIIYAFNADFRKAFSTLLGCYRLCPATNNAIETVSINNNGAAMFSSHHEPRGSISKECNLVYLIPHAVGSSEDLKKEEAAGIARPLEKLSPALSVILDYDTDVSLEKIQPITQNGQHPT
HEK293 NFkB inh: inhibitors of the PMA/ionomycin-induced NF-kB reporter in HEK293 cells; AID 465; HEK-293 NF-kB luciferase reporter, luminescence; inhibition, % at 3 µM; 62,000 tested, 0.21% active;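 active means inhibition above the mean of all tested compounds plus 3 SD, cut at about 40% in these data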;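 further: 0% = stimulated DMSO wells and 100% = 10 µM reference inhibitor 5653914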
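Reagent: PMA plus ionomycin mix as NF-kB-activating stimulus. Assay system: NF-kB luciferase reporter HEK-293 cells. Technique: luminescence from luciferase substrate reagent. Incubation: 1 h compound pre-incubation, 16 h PMA/ionomycin at 37 °C. Benchmarks: DMSO only as uninhibited control, 10 µM reference inhibitor as full inhibition. Repeats: tested once.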
* hit, by the source's call. The sample as a whole holds a higher share of hits than the screen did.

For CC(NC(=O)CN1CCCC1)C12CC3CC(CC(C3)C1)C2 (stereo unspecified) the results were DAT uptake mod -5.6*.
For CCCN(CCC)CCNC(=O)C1CCCN(S(=O)(=O)c2ccc3c(c2)oc(=O)n3C)C1 (stereo unspecified) the results were Ec RNAP inh -5, AP ELISA ortho -6, DAT uptake mod -0.77, D1 allo mod -3.1* and HEK293 NFkB inh -5.
COc1cc(NC(=O)Cn2nc(Cc3cccnc3)c3ccccc3c2=O)cc(OC)c1OC was read as DAT uptake mod 0.12.
Screening O=C(CCn1c(=O)oc2ccccc21)NCCN1CCOCC1 returned Ec RNAP inh 3, AP ELISA ortho -16, DAT uptake mod -0.85, D1 allo mod -0.13 and HEK293 NFkB inh -1.
Screening COc1ccc(/C=N/OCC(=O)N2CC3(C)CC2CC(C)(C)C3)cc1 (stereo unspecified) returned DAT uptake mod 3.7*.
C/C(Cl)=C/Cn1c(SCC(C)C)nc2c1c(=O)[nH]c(=O)n2C was read as Ec RNAP inh -2, AP ELISA ortho -3, DAT uptake mod 0.23, D1 allo mod 14* and HEK293 NFkB inh 14.
COc1cc(C(=O)Nc2cccc(-c3nc4ncccc4o3)c2C)cc(OC)c1OC was read as Ec RNAP inh -10, AP ELISA ortho 31*, DAT uptake mod -0.012, D1 allo mod -0.049 and HEK293 NFkB inh 12.
CCOC(=O)c1ccccc1NC(=O)Cn1c(-c2nonc2N)nc2ccccc21 was read as Ec RNAP inh 4, AP ELISA ortho 4, DAT uptake mod -0.87 and HEK293 NFkB inh 47*.
`CCN(CC)C(=O)CSc1nc2ccccc2c(=O)n1-c1ccccc1OC` gave Ec RNAP inh 7, AP ELISA ortho 19, DAT uptake mod 1.9* and HEK293 NFkB inh 29.
For CN(C)c1ccc(C2=NOC(CN3C(=O)c4ccccc4S3(=O)=O)C2)cc1 (stereo unspecified) the results were AP ELISA ortho 18, DAT uptake mod 0.51, D1 allo mod -5.7* and HEK293 NFkB inh -36.
COc1ccc(S(C)(=O)=O)cc1S(C)(=O)=O was read as Ec RNAP inh 3, AP ELISA ortho 18, DAT uptake mod -0.0016, D1 allo mod 0.44 and HEK293 NFkB inh 5.
COc1ccccc1N1CCN(CC(O)COc2c(OC)cccc2OC)CC1 (stereo unspecified) was read as Ec RNAP inh 0, AP ELISA ortho 10, DAT uptake mod -1.3, D1 allo mod -4.6* and HEK293 NFkB inh 16.
Screening CCCn1c(CCC(=O)Nc2ccccc2Cc2ccccc2)nc2cc(S(=O)(=O)N3CCOCC3)ccc21 returned DAT uptake mod 1.3.
CCOC(=O)/C(C#N)=C/Nc1ccccc1OC was read as DAT uptake mod -8.2*.
For CCOC(=O)C1=NN(c2ccc(OC)cc2)C(c2ccccc2)CC1=O (stereo unspecified) the results were DAT uptake mod -8.6*.
c1ccc(-c2noc(-c3ccc4ccccc4c3)n2)nc1 was read as Ec RNAP inh 2, AP ELISA ortho 15, DAT uptake mod 0.26, D1 allo mod -4.4* and HEK293 NFkB inh 75*.
Screening O=C(CCCCCNc1nc(=S)[nH]c2ccccc12)N1CCN(c2ccccn2)CC1 returned Ec RNAP inh 1, AP ELISA ortho 15, DAT uptake mod 2.8*, D1 allo mod -0.0021 and HEK293 NFkB inh 13.
Screening N#Cc1c(/N=C/c2ccco2)sc2c1CCCCC2 returned Ec RNAP inh -1, AP ELISA ortho 11, DAT uptake mod -0.7, D1 allo mod -4.2* and HEK293 NFkB inh -6.
CCCCN(CCCNc1ncnc2nc[nH]c12)c1ccccc1 was read as Ec RNAP inh 5, AP ELISA ortho 16, DAT uptake mod 1.1, D1 allo mod -3.5* and HEK293 NFkB inh 17.
For CC(C)c1ccc2oc(-c3cc(N)ccc3O)nc2c1 the results were Ec RNAP inh 3, AP ELISA ortho 23, DAT uptake mod -0.33, D1 allo mod -3.9* and HEK293 NFkB inh 8.
`CC(C(=O)O)n1c(C(F)(F)F)nc2ccccc21` (stereo unspecified) gave DAT uptake mod -1.3.
For CCCCCn1c(SCCCC)nc2c1c(=O)[nH]c(=O)n2C the results were Ec RNAP inh 4, AP ELISA ortho 4, DAT uptake mod -0.67, D1 allo mod 20* and HEK293 NFkB inh 2.
Screening CCc1c(C)nc(N)n2c(SCC(=O)Nc3ccccc3)nnc12 returned DAT uptake mod -1.
For Nc1c(C(=O)NCC2CCCO2)c2nc3ccccc3nc2n1-c1ccccc1 (stereo unspecified) the results were Ec RNAP inh -16, AP ELISA ortho 3, DAT uptake mod 0.45, D1 allo mod -1.6 and HEK293 NFkB inh 20.
`N#CC1=C2SCC(O)(c3ccccc3)N2C(=O)CC1c1ccccc1F` (stereo unspecified) gave DAT uptake mod 0.087.
CCN1CCCC1CNC(=O)C1CCN(Cc2nc(-c3cccc(Br)c3)oc2C)CC1 (stereo unspecified) was read as Ec RNAP inh 3, AP ELISA ortho 16, D1 allo mod 0.24 and HEK293 NFkB inh 11.
Screening C/C=C/Cn1c(SC)nc2c1c(=O)[nH]c(=O)n2C returned Ec RNAP inh 3, AP ELISA ortho -17, DAT uptake mod -0.58, D1 allo mod -0.78 and HEK293 NFkB inh 11.
For Cc1cc(NC(=O)c2ccc3c(c2)OCO3)no1 the results were Ec RNAP inh 4, AP ELISA ortho 0, DAT uptake mod -0.85, D1 allo mod -2.1 and HEK293 NFkB inh -28.
Screening COc1ccc(C)cc1-n1nnnc1SCc1csc(C)n1 returned AP ELISA ortho 6, DAT uptake mod -8.3*, D1 allo mod 0.74 and HEK293 NFkB inh 28.
Screening CCN(CC)S(=O)(=O)c1ccc(NC(=O)C(C)N(c2ccccc2)S(C)(=O)=O)cc1 (stereo unspecified) returned DAT uptake mod 2.5*.
CNC(=S)Nc1cc(OC)ccc1OC was read as DAT uptake mod 0.92.
`Cc1cccc(C)c1NC(=O)C(c1ccc(Cl)cc1Cl)N1CCCCC1` (stereo unspecified) gave DAT uptake mod -0.39.
For C=CCOc1cccc(C2c3c(oc4ccc(F)cc4c3=O)C(=O)N2CCCN2CCOCC2)c1 (stereo unspecified) the results were Ec RNAP inh 7, AP ELISA ortho 34*, DAT uptake mod 1.7, D1 allo mod 0.034 and HEK293 NFkB inh 0.
COC(=O)c1[nH]c2ccc(Br)cc2c1NC(=O)CN1CCN(C2CCCCC2)CC1 was read as Ec RNAP inh -1, AP ELISA ortho 22, DAT uptake mod 2.9*, D1 allo mod 0.11 and HEK293 NFkB inh 7.
`COc1ccccc1-n1c(N)c(C(=O)NCC2CCCO2)c2nc3ccccc3nc21` (stereo unspecified) gave Ec RNAP inh -30, AP ELISA ortho 21 and DAT uptake mod 4.2*.
`O=C(Nc1ccon1)c1cc(-c2ccccc2)nc2ccccc12` gave Ec RNAP inh 21*, AP ELISA ortho -10, D1 allo mod -0.033 and HEK293 NFkB inh 18.
`COc1ccc(OCC(=O)N2CCN(C(=O)c3ccccc3)CC2)cc1` gave Ec RNAP inh 5, AP ELISA ortho -12, DAT uptake mod 1.2, D1 allo mod 0.14 and HEK293 NFkB inh -10.
Screening COC(=O)c1sccc1NC(=O)c1ccc(Cl)s1 returned Ec RNAP inh 3, AP ELISA ortho 8, DAT uptake mod 0.1, D1 allo mod 1.7 and HEK293 NFkB inh 1.

Bioassay records as filed in PubChem.
